From ChEMBL document CHEMBL2086296, “Synthesis of novel quinoline-2-one based chalcones of potential anti-tumor activity” (Eur J Med Chem, 2012)

What was measured:
MCF7 [1] = experiment: (§1) Cytotoxicity against human MCF7 cells after 24 hrs by SRB assay; type: functional; conditions: MCF7, 24 h
Procedure, shortened: (§2)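 NCI 60-line screen. Cells in RPMI 1640 with 5% FBS and 2 mM L-glutamine, seeded at 5,000–40,000 cells/well by doubling time, then incubated 24 h at 37 °C, 5% CO2 before dosing. Time-zero plates fixed with TCA at drug addition. DMSO stocks diluted in medium with gentamicin to five concentrations, […]. Protein read by SRB staining. GI50, TGI and LC50 derived relative to control and time-zero.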

NCI-H460 = experiment: Cytotoxicity against human NCI-H460 cells after 24 hrs by SRB assay; type: cell-based; conditions: nci-h460, 24 h
Procedure, shortened: (§3)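 NCI 60-cell screen. Cells grown in RPMI 1640 with 5% FBS and 2 mM L-glutamine, seeded at 5,000–40,000 cells/well, preincubated 24 h at 37 °C in 5% CO2. Drug stock in DMSO, diluted in medium with gentamicin; five final concentrations, 100, 10, 1.0, 0.1 and […]. Time-zero plates were TCA-fixed. Protein read by SRB staining; GI50, TGI and LC50 taken relative to time-zero.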

KM12 = experiment: Cytotoxicity against human KM12 cells after 24 hrs by SRB assay; type: cell-based; conditions: km12, 24 h; procedure, shortened: as §3
MOLT-4 = experiment: Cytotoxicity against human MOLT4 cells after 24 hrs by SRB assay; type: cell-based; conditions: molt-4, 24 h; procedure, shortened: as §3
OVCAR-4 [2] = experiment: (§4) Cytotoxicity against human OVCAR4 cells after 24 hrs by SRB assay; type: functional; conditions: OVCAR-4, 24 h; procedure, shortened: as §2
U-251 [3] = experiment: (§5) Cytotoxicity against human U251 cells after 24 hrs by SRB assay; type: functional; conditions: U-251, 24 h
Procedure, shortened: (§6)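 NCI 60-cell screen. Cells are grown in RPMI 1640 with 5% FBS and 2 mM L-glutamine and seeded at 5,000–40,000 cells/well according to doubling time. They are preincubated 24 h at 37 °C in 5% CO2, and Tz plates are TCA-fixed at drug addition. Drug stock is in DMSO, diluted in medium with gentamicin, and tested at five concentrations (100, 10, 1.0, 0.1, […]). Protein is read by SRB staining. GI50, TGI and LC50 are derived relative to time-zero and control wells.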

U-251 [4] = experiment: as §5; type: cell-based; conditions: u-251, 24 h
Procedure, shortened: (§7)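 NCI 60-cell-line screen: cells grown in RPMI 1640 with 5% FBS and 2 mM L-glutamine, seeded at 5,000–40,000 cells/well by doubling time, and preincubated 24 h at 37 °C in 5% CO2. Time-zero plates were TCA-fixed. DMSO stocks were diluted in medium with gentamicin to five concentrations (100, 10, 1.0, 0.1, […]). Protein was read by SRB, and GI50, TGI and LC50 were derived against time-zero.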

MCF7 [5] = experiment: as §1; type: cell-based; conditions: mcf7, 24 h; procedure, shortened: as §3
COLO 205 = experiment: Cytotoxicity against human COLO205 cells after 24 hrs by SRB assay; type: cell-based; conditions: colo 205, 24 h; procedure, shortened: as §3
NCI/ADR-RES = experiment: Cytotoxicity against human NCI/ADR-RES cells after 24 hrs by SRB assay; type: cell-based; procedure, shortened: as §3
SF-268 [6] = experiment: (§8) Cytotoxicity against human SF268 cells after 24 hrs by SRB assay; type: functional; conditions: SF-268, 24 h; procedure, shortened: as §2
786-0 [7] = experiment: (§9) Cytotoxicity against human 786-0 cells after 24 hrs by SRB assay; type: cell-based; conditions: 786-0, 24 h; procedure, shortened: as §3
RXF 393 = experiment: Cytotoxicity against human RXF393 cells after 24 hrs by SRB assay; type: cell-based; conditions: rxf 393, 24 h; procedure, shortened: as §3
SF-295 = experiment: Cytotoxicity against human SF295 cells after 24 hrs by SRB assay; type: cell-based; conditions: sf-295, 24 h; procedure, shortened: as §3
SF-268 [8] = experiment: as §8; type: cell-based; conditions: sf-268, 24 h; procedure, shortened: as §3
OVCAR-4 [9] = experiment: as §4; type: cell-based; conditions: ovcar-4, 24 h; procedure, shortened: as §3
TK-10 = experiment: Cytotoxicity against human TK10 cells after 24 hrs by SRB assay; type: functional; conditions: TK-10, 24 h; procedure, shortened: as §6
SK-MEL-2 = experiment: Cytotoxicity against human SK-MEL-2 cells after 24 hrs by SRB assay; type: functional; conditions: SK-MEL-2, 24 h; procedure, shortened: as §2
M14 = experiment: Cytotoxicity against human M14 cells after 24 hrs by SRB assay; type: functional; conditions: M14, 24 h; procedure, shortened: as §2
LOX IMVI = experiment: Cytotoxicity against human LOXIMVI cells after 24 hrs by SRB assay; type: functional; procedure, shortened: as §2
SW-620 = experiment: Cytotoxicity against human SW620 cells after 24 hrs by SRB assay; type: functional; conditions: SW-620, 24 h; procedure, shortened: as §6
BT-549 = experiment: Cytotoxicity against human BT549 cells after 24 hrs by SRB assay; type: cell-based; conditions: bt-549, 24 h; procedure, shortened: as §3
SF-539 = experiment: Cytotoxicity against human SF539 cells after 24 hrs by SRB assay; type: functional; conditions: SF-539, 24 h; procedure, shortened: as §2
T47D = experiment: Cytotoxicity against human T47D cells after 24 hrs by SRB assay; type: functional; procedure, shortened: as §6
A549 = experiment: Cytotoxicity against human A549 cells after 24 hrs by SRB assay; type: functional; conditions: A549, 24 h; procedure, shortened: as §2
786-0 [10] = experiment: as §9; type: functional; conditions: 786-0, 24 h; procedure, shortened: as §2
HCC 2998 = experiment: Cytotoxicity against human HCC2998 cells after 24 hrs by SRB assay; type: cell-based; conditions: hcc 2998, 24 h; procedure, shortened: as §3
UACC-257 = experiment: Cytotoxicity against human UACC257 cells after 24 hrs by SRB assay; type: cell-based; conditions: uacc-257, 24 h; procedure, shortened: as §7
OVCAR-3 = experiment: Cytotoxicity against human OVCAR3 cells after 24 hrs by SRB assay; type: functional; conditions: OVCAR-3, 24 h; procedure, shortened: as §2
NCI-H522 = experiment: Cytotoxicity against human NCI-H522 cells after 24 hrs by SRB assay; type: functional; conditions: NCI-H522, 24 h; procedure, shortened: as §2
SN12C = experiment: Cytotoxicity against human SN12C cells after 24 hrs by SRB assay; type: cell-based; procedure, shortened: as §7
NCI-H23 = experiment: Cytotoxicity against human NCI-H23 cells after 24 hrs by SRB assay; type: cell-based; conditions: nci-h23, 24 h; procedure, shortened: as §3
MDA-MB-468 = experiment: Cytotoxicity against human MDA-MB-468 cells after 24 hrs by SRB assay; type: functional; conditions: MDA-MB-468, 24 h; procedure, shortened: as §2
HCT-116 = experiment: Cytotoxicity against human HCT116 cells after 24 hrs by SRB assay; type: functional; conditions: HCT-116, 24 h; procedure, shortened: as §2
HL-60 = experiment: Cytotoxicity against human HL60 cells after 24 hrs by SRB assay; type: functional; conditions: HL-60, 24 h; procedure, shortened: as §2

For `O=C(/C=C/c1cc2ccccc2[nH]c1=O)/C=C/c1cc2ccccc2[nH]c1=O`, the GI50 (MCF7 [1]) was 0.327 µM, the TGI (MCF7 [1]) was > 100 µM and the LC50 (NCI-H460) was > 100 µM. For the same molecule, the LC50 (KM12) was 5.12 µM, the LC50 (MOLT-4) was > 100 µM and the GI50 (OVCAR-4 [2]) was 2.06 µM. For the same molecule, the TGI (OVCAR-4 [2]) was > 100 µM, the GI50 (U-251 [3]) was 0.372 µM and the TGI (U-251 [3]) was 2.1 µM. For the same molecule, the LC50 (U-251 [4]) was > 100 µM, the LC50 (MCF7 [5]) was > 100 µM and the LC50 (COLO 205) was > 100 µM. The LC50 (NCI/ADR-RES) was > 100 µM, the GI50 (SF-268 [6]) was 3.75 µM and the TGI (SF-268 [6]) was > 100 µM. For the same molecule, the LC50 (786-0 [7]) was > 100 µM, the LC50 (RXF 393) was 7.73 µM and the LC50 (SF-295) was > 100 µM. For the same molecule, the LC50 (SF-268 [8]) was > 100 µM, the LC50 (OVCAR-4 [9]) was > 100 µM and the GI50 (TK-10) was 4.6 µM. The TGI (TK-10) was > 100 µM, the GI50 (SK-MEL-2) was > 100 µM and the TGI (SK-MEL-2) was > 100 µM. It also gave a GI50 (M14) of 0.393 µM, a GI50 (LOX IMVI) of 0.134 µM and a TGI (LOX IMVI) of 0.352 µM. For the same molecule, the GI50 (SW-620) was 1 µM, the TGI (SW-620) was 3.92 µM and the LC50 (BT-549) was > 100 µM. The GI50 (SF-539) was 2.13 µM, the TGI (SF-539) was > 100 µM and the GI50 (T47D) was 3.27 µM. The TGI (T47D) was > 100 µM, the GI50 (A549) was 0.764 µM and the GI50 (786-0 [10]) was 2.75 µM. For the same molecule, the TGI (786-0 [10]) was 6.82 µM, the LC50 (HCC 2998) was 5.25 µM and the LC50 (UACC-257) was > 100 µM. The GI50 (OVCAR-3) was 4.2 µM, the TGI (OVCAR-3) was > 100 µM and the GI50 (NCI-H522) was 2.52 µM. The LC50 (SN12C) was > 100 µM, the LC50 (NCI-H23) was > 100 µM and the GI50 (MDA-MB-468) was 1.58 µM. It also gave a TGI (MDA-MB-468) of 4.39 µM, a GI50 (HCT-116) of 0.131 µM and a TGI (HCT-116) of 0.299 µM. The GI50 (HL-60) was 3.38 µM and the TGI (HL-60) was > 100 µM.
